Test results reported in ChEMBL document CHEMBL1126903.

Legend:
[1] = The pKa value was measured at 31-P chemical shift changes due to protonation
[2] = The pKa value was measured at 15-N chemical shift changes due to protonation
Outline: (§1)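 Chemical shift recorded at 4 °C across a pH series. Sample pH was read in an ice-water bath (0-4 °C) before and after each NMR run and the two readings averaged, with no correction for deuterium or temperature. The meter was calibrated at 20 °C. pKa came from fitting single- or double-ionization titration equations to shift versus pH, with error estimated at about 0.05 pH units.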

[3] = The pKa value was measured at 17-O chemical shift changes due to protonation
[4] = The pKa value was measured at N15 chemical shift changes due to protonation; outline: as §1

`Nc1ncnc2c1ncn2[C@@H]1O[C@H](COP(=O)(O)OP(=O)(O)OP(=O)(O)O)[C@@H](O)[C@H]1O` gave a pKa [1] of 6.6.
For `NP(=O)(O)O`, the pKa [2] was 2.8 and the pKa [1] was 3.
Compound `O=P(O)(O)NP(=O)(O)O` has a pKa [3] of 10.4 and a pKa [1] of 10.3.
In the case of `N[C@@H](Cc1c[nH]cn1)C(=O)O`, the pKa [4] is reported as 6.2.
In the case of `CCOP(=O)(NP(=O)(OCC)OCC)OCC`, the pKa [3] is reported as 4.2 and the pKa [1] is reported as 3.8.
In the case of `NP(N)(=O)O`, the pKa [2] is reported as 5.4 and the pKa [1] is reported as 5.4.
`c1c[nH]cn1` showed a pKa [4] of 7.
